From PubChem
STEP inh: STEP (human) phosphatase inhibition. recombinant STEP, OMFP fluorogenic substrate, fluorescence. hit rate 0.25% among 360,000. AID 588621. inhibition, % at 20 µM;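 active = inhibition at 20 µM, scaled per plate between control wells, above about 37%, limit read from the data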;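 also: 0% = DMSO with enzyme and substrate and 100% = substrate only without enzyme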
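Measure: Control-normalized % inhibition with plate pattern correction | Test system: STEP phosphatase, cell-free reaction | Medium: pH 6.0 Bis-Tris with DTT and Tween 20 | Technique: Fluorescence, 480/540 nm | Times: Reaction 20 min, ambient temperature | Doses: Single compound dose of 20 µM, 1% DMSO final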
SUMO1 PPI mod: alters human SUMO1 binding to SIM partners | inhibition, % at 20 µM | SUMO1 binding to a labelled peptide, TR-FRET, 1 h | hit rate 0.33% among 360,000; in the data active = inhibition above about 37%
Target sequence (P63165 whole entry, looked up): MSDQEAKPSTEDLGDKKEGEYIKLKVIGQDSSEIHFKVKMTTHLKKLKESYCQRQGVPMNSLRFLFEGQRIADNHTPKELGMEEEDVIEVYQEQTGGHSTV
LMPTP block: blocks human LMPTP phosphatase. P24666. hit rate 0.22% among 360,000. AID 651560. inhibition, % at 20 µM. recombinant LMPTP-A, OMFP fluorogenic substrate, fluorescence intensity;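 active = compounds that cut the enzyme signal by at least half of the control window in the single-dose screen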;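 also: plate controls were DMSO wells with enzyme plus substrate for no effect and substrate without enzyme for full effect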
Target sequence (P24666 whole entry, looked up): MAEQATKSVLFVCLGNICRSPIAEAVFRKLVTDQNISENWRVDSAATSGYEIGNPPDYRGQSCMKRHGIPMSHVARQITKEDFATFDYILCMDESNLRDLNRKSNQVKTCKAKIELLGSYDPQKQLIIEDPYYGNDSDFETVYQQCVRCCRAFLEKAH
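Material: LMPTP-A; amount: 0.625 nM enzyme; doses: single 20 µM dose; times: reaction 50 min, room temperature, dark; technique: fluorescence intensity of OMFP turnover product; benchmarks: no-enzyme and uninhibited controls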
DNMT1 block: inhibitors of human DNMT1; P26358; DNMT1 molecular beacon, Hinp1I cleavage, fluorescence; inhibition (reported as % activation of signal), % at 10 µM; hit rate 0.83% among 360,000; AID 588458; in the data active = inhibition above about 50%
Scp1 inh: Scp-1 (human) phosphatase inhibition; hit rate 0.88% among 340,000; Q9GZU7; inhibition, % at 20 µM; AID 493091; Recombinant Scp1, phosphopeptide, malachite green phosphate absorbance;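 active = inhibition above about 50% at 20 µM, limit read from the data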;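 also: plate controls were DMSO wells with enzyme for no effect and wells lacking enzyme for full effect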
Target sequence (Q9GZU7 76-261 limits assumed): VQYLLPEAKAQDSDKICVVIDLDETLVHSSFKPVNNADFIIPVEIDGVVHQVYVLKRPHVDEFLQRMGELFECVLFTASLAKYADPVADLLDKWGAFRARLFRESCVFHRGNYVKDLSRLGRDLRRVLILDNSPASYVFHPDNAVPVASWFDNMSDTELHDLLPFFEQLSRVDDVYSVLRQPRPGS
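Test system – truncated SCP-1 phosphatase (76-261aa) · Reagent – Phosphorylated 17-residue peptide substrate · Incubation – 45 min room-temperature reaction, 5 min colour, 30 min stabiliser · Detection – colorimetric phosphate reagent with accelerator and stabiliser, absorbance at 630 nm · Measure – % inhibition at 20 µM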
CFTR F508del cor: CFTR F508del correction in bronchial cells; CFBE cells, YFP halide quenching; stimulated with forskolin plus potentiator P3; % fluorescence drop versus neutral controls; activity (quench increase), % at 7.58 µM; hit rate 0.36% among 350,000;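 active = mean added fluorescence quench of at least 8% versus neutral control, with both replicates also reaching 8%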;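 also: cells transiently co-express mutant CFTR-F508del with the halide-sensitive YFP; corrector assay measuring rescue of mutant channel to the surface after 24 h compound exposure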
* = called active by the depositor; . = no result shown. Sampled rows, rich in hits. Any-hit rate of the full collection: about 1.6%.

SMILES | STEP inh | SUMO1 PPI mod | LMPTP block | DNMT1 block | Scp1 inh | CFTR F508del cor
COCCNC(=O)CSc1ccc(Cl)cc1 | -2 | 0 | -1 | 6 | -5 | .
C[C@@H]1CN([C@@H](C)CO)C(=O)c2cc(NC(=O)Nc3ccc4c(c3)OCO4)ccc2O[C@@H]1CN(C)C(=O)Nc1ccc(C(F)(F)F)cc1 | . | . | . | . | . | 0
C[C@@H]1CN([C@H](C)CO)C(=O)c2cc(NS(=O)(=O)c3ccc(F)cc3)ccc2O[C@@H](C)CCCCO[C@@H]1CN(C)Cc1ccccc1 | . | . | . | . | . | 2
Cc1cc(C)c2[nH]c(=O)c(CN(CC3CCCO3)C(=S)Nc3ccccc3)cc2c1 (stereo unspecified) | 3 | -3 | 1 | 0 | -2 | .
CC(=O)N(C)C[C@H]1Oc2ncc(C#Cc3cccc(F)c3)cc2C(=O)N([C@@H](C)CO)C[C@@H]1C | . | . | . | . | . | -4
O=C1NC[C@@H](Cc2ccc(O)cc2)N(CCc2cc(C(F)(F)F)cc(C(F)(F)F)c2)C1=O | . | 67* | 4 | . | . | 0
C[C@@H]1CN([C@H](C)CO)C(=O)Cc2cc(NS(=O)(=O)c3ccc(F)cc3)ccc2O[C@H]1CN(C)CC1CCCCC1 | . | . | . | . | . | -2
C[C@@H]1CCCCO[C@@H](CN(C)S(=O)(=O)c2ccc(F)cc2)[C@@H](C)CN([C@H](C)CO)C(=O)c2cc(NS(=O)(=O)c3cccs3)ccc2O1 | . | . | . | . | . | 1
O=C(CN1C(=O)NC2(CCCC2)C1=O)Nc1cc(Cl)ccc1Oc1ccccc1 | 0 | 40* | 1 | -2 | -10 | -1
CC1CCc2c(sc3ncnc(SCC(=O)Nc4ccc(C(=O)O)cc4)c23)C1 (stereo unspecified) | 2 | 19 | 36 | 2 | -5 | 1
O=C(Nc1ccccn1)c1onc2c1CCCC2 | -1 | -2 | 1 | 4 | 50* | .
CC(CCC(C)C(C)(C)C)[C@@H]1CC[C@H]2C3C[C@H](OS(O)(=S)=S)[C@H]4C[C@H](OS(O)(=S)=S)[C@@H](OS(O)(=S)=S)C[C@]4(C)[C@H]3CC[C@]12C (stereo partly specified) (tested in a mixture with another compound) | 31 | 45* | 81* | -167 | 25 | .
COc1ccc2c3c(n(C)c2c1)[C@@H](CO)N(C(=O)C1CCC1)CC31CN(C(=O)Nc2cccc(F)c2)C1 | . | . | . | . | . | -4
Cc1sc2nc3c4ccccc4c(NCc4ccco4)nn3c(=O)c2c1C | -1 | 75* | 5 | 1 | -5 | .
COc1ccccc1NS(=O)(=O)c1cccc(C(=O)N/N=C/c2ccc3c(c2)OCCO3)c1 | 1 | 2 | 1 | -5 | 2 | .
Cn1c(SCC(=O)Nc2ccc3nc(SCC(=O)N4CCCC4)sc3c2)nnc1-c1ccc(N)cc1 | 6 | 63* | 31 | 24 | 65* | .
CC[n+]1c(/C=C/Nc2ccccc2)oc2ccc(OC)cc21 | -2 | -9 | 0 | -1 | -3 | -3
COc1cccc(C2C(C(C)=O)=C(C)Nc3ncnn32)c1 (stereo unspecified) | -2 | 38* | -1 | 1 | -9 | .
C/C=C/c1ccc2c(c1)O[C@H](CN(C)C)[C@@H](C)CN([C@@H](C)CO)S2(=O)=O | . | . | . | . | . | 0
Cc1cccc(S(=O)(=O)NC[C@@H]2CC[C@H]3NC[C@H]3O2)c1 | . | . | . | . | . | -6
N#Cc1c(NC(=O)c2ccccc2Cl)n(Cc2ccccc2)c2nc3ccccc3nc12 | 1 | 56* | 12 | 54* | -1 | 3
NNc1nc2c(Cl)ccc(Cl)c2s1 | 33 | 3 | 85* | 2 | -2 | .
COc1ccc(-c2ccc3c(c2)[C@H]2[C@H](CCN2S(=O)(=O)c2ccc(OC)cc2)[C@@H](CO)N3)cc1 | . | . | . | . | . | 20*
O=c1cc(-c2ccc(O)c(O)c2)oc2cc(O)cc(O)c12 | 0 | -17 | 6 | 11 | -9 | 8.0*
Cc1cc(/C=C\c2ccc3cc(N(C)C)ccc3[n+]2C)c(C)n1-c1ccccc1 | 15 | 0 | 78* | 54* | 43 | .
SMILES | STEP inh | SUMO1 PPI mod | LMPTP block | DNMT1 block | Scp1 inh | CFTR F508del cor
O=C(Nc1cccc(O)c1)c1noc2c1CCCCC2 | -5 | 2 | -2 | 8 | -6 | 2
Cc1ccc(CNc2ccc(O)cc2)cc1 | 8 | 68* | 18 | -6 | -7 | .
COC(=O)c1ccc(C(=O)NC2CCCc3c2cnn3-c2ccc(C)c(C)c2)cc1 (stereo unspecified) | -2 | 3 | 2 | -1 | -7 | 10*
Cc1ccnc2c1ccc1ccccc12 | -3 | 2 | 1 | 4 | 2 | -3
CCc1cc(=O)oc2cc(C)c(CN3CCCCC3)c(O)c12 | 10 | 37 | 0 | 9 | -11 | .
O=S(=O)(Cc1ccccc1)Nn1cnnc1 | 0 | 60* | 5 | -2 | -6 | 1
C#CCOCCOCCOCCNc1nc(N2CCN(C(=O)CCCCCCCCCCNC(=O)[C@H]([C@@H](C)CC)n3cc(CCCCCN)nn3)CC2)nc(N2CCN(C(=O)CCCCCCCCCCNC(=O)[C@H]([C@@H](C)CC)n3cc(CCCCN=C(N)N)nn3)CC2)n1 | 5 | 79* | 3 | -130 | . | .
COc1ccc(Cn2c(C)nc3c(c2=O)c2nc4ccccc4nc2n3Cc2ccco2)cc1 | 37 | 69* | 43 | 96* | 95* | -2
CCCn1c(N)c(N(CCOC)C(=O)c2cc(-c3ccco3)nc3ccccc23)c(=O)[nH]c1=O | 2 | -5 | 2 | 11 | 20 | -1
N#Cc1c(-c2ccc(Cl)cc2)cc(-c2cccs2)nc1SCC(=O)O | 98* | 2 | 92* | 9 | 90* | 0
COC(=O)c1ccc(NC(=O)COc2cccc3c2OC(C)(C)C3)cc1 | 1 | -3 | 1 | 0 | -1 | -3
C[C@@H]1CCCCO[C@@H](CN(C)CC2CCCCC2)[C@@H](C)CN([C@@H](C)CO)C(=O)c2cc(NS(=O)(=O)c3cccs3)ccc2O1 | . | . | . | . | . | -2
O=C(Nc1cccc(-c2csc(Nc3ccccc3)n2)c1)c1ccccc1 | -1 | 2 | 6 | -36 | 6 | 2
O=Nc1ccc(NOC(=O)c2ccccc2Br)cc1 | -2 | -11 | 3 | 13 | -3 | .
O=C(Cc1ccccc1)N1CC(=O)N2[C@H](CO)[C@@H](c3ccc(-c4ccccc4)cc3)[C@@H]2C1 | . | . | . | . | . | 12*
CCCCc1c(O)c2ccccc2n(CCCC)c1=O | -4 | 6 | 0 | -2 | -6 | .
O=C1CC(=O)N(Cc2ccco2)C(=S)N1 | 83* | 69* | 51* | 111* | 93* | .
O=C(C[C@H]1C=C[C@@H](NC(=O)Nc2ccc3c(c2)OCO3)[C@@H](CO)O1)NCc1ccc(F)cc1 | . | . | . | . | . | 1
COc1ccc(CNC(=O)C[C@@H]2CC[C@H]3[C@@H](COc4ccc(NC(=O)C(C)C)cc4C(=O)N3C)O2)cc1 | . | . | . | . | . | 2
CN=c1scc(-c2ccccc2F)n1/N=C/c1ccc[nH]1 | -4 | -7 | 2 | -16 | 3 | 0
COc1ccc(NC(=O)N(C)C[C@@H]2OCc3cn(nn3)CCCC(=O)N([C@H](C)CO)C[C@@H]2C)c(OC)c1 | . | . | . | . | . | 1
